Screens (PubChem)
This excerpt belongs to a sample that is enriched for hits.
Hsp70 activator = Hsp70 transcriptional activation, primary screen. hit rate 0.04% among 200,000. AID 1203. HeLa Hsp70 promoter luciferase reporter, luminescence; scaled: vehicle 0, proteasome-inhibitor control 100%. activation, % at 10 µM;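 active = activation above the mean across all tested compounds plus 3 SD, cutoff set per campaign, cut at about 5.5% in these data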;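 also: 100% = MG132 at 30 µM as the positive control and 0% = DMSO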
HSF-1 act = increases HSF-1 driven luciferase reporter signal; activation, % at 9 µM; hit rate 1.7% among 300,000; AID 504408; NIH3T3-HGL HSF-1 luciferase reporter, MG132, 8 h; 100% = twice DMSO control signal;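 active = mean replicate activation of at least 50% with a set share of replicates each reaching 50%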;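 also: 0% = median of the neutral control wells and 100% = twice that signal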
L major viab = Leishmania major promastigote growth inhibition. hit rate 9% among 200,000. inhibition, % at 10 µM. Leishmania major promastigotes, resazurin fluorescence viability; in the data active = inhibition above about 50%;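 also: promastigotes grown with compound for 44 hours at 28 °C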
T cruzi inh = blocks replication of Trypanosoma cruzi; hit rate 1.4% among 300,000; inhibition, % (concentration not given with the values); T. cruzi beta-gal in NIH3T3, luminescence, 90 h;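 active = mean inhibition across valid replicates above about 55%, limit read from the data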;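 also: signal also drops with host cell toxicity which is not excluded here; 0% = plate median of DMSO wells and 100% = zero luminescence signal; higher percent means less beta-gal luminescence so fewer parasites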
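System: Mouse NIH/3T3 fibroblasts infected with β-gal-expressing T. cruzi Tulahuen C4 | Quantity: NIH/3T3 cells, 5,000 per well | Reagent: 5000 reporter trypomastigotes per well | Dosing: Compound pinned at 50 nL/well, DMSO | Schedule: 3 h host attachment, then at least 90 h co-culture | Detection: GalScreen luminescence, 60 min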
HSF1 inh = HSF1 inhibition; activity change, negative = inhibition, % at 7.5 µM (by protocol); hit rate 0.77% among 300,000; NIH3T3-HGL HSE-luciferase, MG132-induced, luminescence 8 h; active compounds read low;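 active = more than half of replicate wells show activity change below -50%, luminescence cut by over half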;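 also: luciferase reports HSF-1 transcriptional activity via heat shock element; 0% = median of DMSO wells and -100% = zero luminescence signal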
* hit, by the source's call; / = not tested or not shown.

SMILES	Hsp70 activator	HSF-1 act	L major viab	T cruzi inh	HSF1 inh
Clc1ccc(CSC2=NCCCN2)cc1Cl	0	2	91*	15	4
Cc1noc(C)c1S(=O)(=O)N1CCC(C(=O)NC2CCCc3ccccc32)CC1 (stereo not given)	0	-9	60*	-9	-5
COc1ccc(C2CC(c3cccs3)=NN2c2ccc(C=O)cc2)cc1 (stereo not given)	0	28	92*	24	13
CCOC(=O)CNC(c1ccccc1)c1cc(Br)ccc1NC(=O)OCC (stereo not given)	0	29	54*	26	8
COc1ccc(C(=O)Nc2nc3ccccc3[nH]2)cc1S(=O)(=O)N1CCCC1	0	4	59*	12	5
Cc1ccc(OCCCn2c(CO)nc3ccccc32)cc1	0	-15	7	-2	4
CN1C(=O)c2ccccc2Sc2ccc(NC(=O)NC3CC3)cc21	-1	-4	-6	20	-11
CCCCCCC(C)n1[nH]c(=O)c2c(C)cc(C)nc21 (stereo not given)	/	23	/	-12	18
COC(=O)c1ccccc1OCCCCN1CC(C)OC(C)C1 (stereo not given)	0	34	88*	1	10
CCc1ccc(-c2cc(C)no2)cc1S(=O)(=O)N1CCOc2ccccc21	/	-11	/	18	-4
COc1ccc(CCn2c(S)nc3ccccc3c2=O)cc1	/	-3	/	-4	-3
CC1CCCC(NC(=O)NC(=O)CCl)C1C (stereo not given)	0	17	99*	-18	2
COc1ccc(C)cc1N(C(=O)c1ccco1)C(C(=O)NC1CCCC1)c1ccc(N2CCOCC2)cc1 (stereo not given)	/	-7	/	12	-4
Cc1cc([N+](=O)[O-])nn1CC(=O)NCc1ccccc1	/	-12	/	4	2
CCOC(=O)N1CCN(CC(=O)Nc2ccc([N+](=O)[O-])cc2C(=O)Nc2ccccc2F)CC1	-1	-20	75*	-41	-20
CC1Cc2ccccc2N1CC(=O)NC(=O)NCc1ccccc1 (stereo not given)	0	-75	63*	0	-75*
O=C(CN(C1CC1)S(=O)(=O)c1ccc(S(=O)(=O)NC2CCCCC2)cc1)Nc1ccccc1	0	/	100*	/	/
Cc1cc(C)c(NC(=O)Nc2ccc3c(c2)OCO3)c(C)c1	/	-80	/	0	-75*
CC1CCN(C(=O)CN(c2ccc(Cl)c(C(F)(F)F)c2)S(C)(=O)=O)CC1	0	/	69*	2	/
Cc1cc2ccccc2n1CCNC(=O)C(C)C	0	-58	-3	6	-46
Cc1cc(Br)cc(Br)c1OCC(=O)NNC(=O)c1ccoc1C	/	-14	/	-5	-12
CC1CCCCN1c1nc(-c2ccncc2)nc2ccccc12 (stereo not given)	0	7	81*	60*	-13
COc1ccc(C(=O)NC(=S)NNC(=O)c2ccc(NC(C)=O)cc2)cc1Br	0	-6	77*	-12	-6
COc1ccccc1-c1c(C)[nH]n2c(=O)c(Cc3ccccc3)c(C)nc12	0	25	15	10	6
O=C(COc1ccc2c(-c3ccccc3)cc(=O)oc2c1)NCC(O)c1ccccc1 (stereo not given)	/	-2	/	10	-1
SMILES	Hsp70 activator	HSF-1 act	L major viab	T cruzi inh	HSF1 inh
CC(=O)Nc1ccc(C(=O)OCC(=O)N(Cc2ccccc2)C(C)(C)C)cc1	0	14	67*	2	6
O=C(CNc1ccccc1)N/N=C/c1cn(-c2ccccc2)nc1-c1ccccc1	0	47	69*	19	22
COc1ccc(C(=O)C2CCCN(Cc3ccc(NC(C)=O)cc3)C2)cc1OC (stereo not given)	/	-76	/	1	-72*
O=S(=O)(c1ccccc1)N1CCN(Cc2ccccc2C(F)(F)F)CC1	0	/	92*	/	/
Cc1cc(C(=O)COC(=O)c2ccc(O)cc2)c(C)n1-c1ccccc1F	0	-70	1	22	-63*
COc1ccccc1N1CCN(C(c2ccccc2)c2nnnn2CCc2ccccc2)CC1 (stereo not given)	0	42	64*	20	16
Cc1ccc(N(CC(O)CN2CCCCC2)S(=O)(=O)c2ccccc2[N+](=O)[O-])cc1 (stereo not given)	0	-8	99*	-11	-4
Cc1cc(C)c(OCCN(C)C)c(Cl)c1	0	-5	1	30	-2
CCCCn1c(=N)n(CCOc2ccc(C)cc2)c2ccccc21	0	-2	97*	12	-3
COC(=O)c1ccc(CNC(=O)CNC(=O)c2sc3ccccc3c2Cl)cc1	/	-22	/	5	-26
Fc1ccc(C2=NN(c3ccccc3)C(c3ccco3)C2)cc1 (stereo not given)	0	-1	2	3	-1
O=C(CCOc1ccccc1)Nc1ccccc1F	/	1	/	-5	1
C=CCNc1cc(C)oc(=O)c1C(=O)CCC	0	-72	-2	-9	-68*
CC1(C)OC1COc1c2ccoc2cc2oc(=O)ccc12 (stereo not given)	0	-3	-1	-11	-8
CN(Cc1ccccc1)c1nc2c(c(=O)[nH]c(=O)n2C)n1CCCc1ccccc1	0	10	54*	30	6
Cc1nn(-c2ccccc2)c2sc(C(=O)O)cc12	0	-5	-6	4	3
CCOc1ccc(N2C(=O)CC(Sc3ncccn3)C2=O)cc1 (stereo not given)	0	-18	2	6	-6
O=C(NC1CCCCC1)c1cnn2c(C(F)(F)F)cc(-c3ccco3)nc12	0	70*	29	18	19
CC(=O)c1c(C)nn(CC(=O)NC2CCCN(Cc3ccc(CC(C)C)cc3)C2)c1C (stereo not given)	/	14	/	-12	0
Cc1ccc(-c2csc(N(CC3CCCO3)C(=O)c3ccco3)n2)cc1 (stereo not given)	0	39	76*	28	11
CN(c1ccccc1)c1ccc(/C=N/N2CCOCC2)cc1	0	61*	-6	-8	19
CCC(C)NC(=O)Cn1c(-c2ccccc2)cc(C(C)=O)c1C (stereo not given)	0	-10	1	-16	0
COc1cccc(Nc2ncnc3ccccc23)c1	0	42	62*	-7	14
COc1ccc(/C=C/C(=O)N2CCN(C)CC2)cc1OC	/	18	/	-9	7
COc1ccc(Cc2nc3c4c(ncn3n2)Oc2ccc3ccccc3c2C4c2ccc(OC)c(OC)c2)cc1 (stereo not given)	0	2	22	57*	-10
